Measured values collected from several papers.
Compare with care: the assays were run in different laboratories.
DYRK1A: Dual specificity tyrosine-phosphorylation-regulated kinase 1A (DYRK1A, Homo sapiens, UniProt Q13627)
ADRA1D: Alpha-1D adrenergic receptor (ADRA1D, Homo sapiens, UniProt P25100)
PDGFRB: Platelet-derived growth factor receptor beta (PDGFRB, Homo sapiens, UniProt P09619)

| Structure (SMILES) | target | test | setting | endpoint | value |
| --- | --- | --- | --- | --- | --- |
| Nc1ncnc2c1ncn2[C@@H]1O[C@H](COP(=O)(O)OP(=O)(O)OP(=O)(O)O)[C@@H](O)[C@H]1O | Inositol-tetrakisphosphate 1-kinase (Homo sapiens, UniProt Q13572) | enzyme activity, substrate, ADP detection | – | Km | 2.7 µM |
| CCCCC(=O)Nc1ccc(-c2ccc3ncn(CCC)c(=O)c3c2)cn1 | Ephrin type-A receptor 7 (EPHA7, Homo sapiens, UniProt Q15375) | binding, competition with immobilised ligand | 0.5 µM | remaining binding | 100% |
| CC(C)(C)C1CCc2c(C(=O)N/N=C/c3ccsc3)csc2C1 (centres unmarked) | DYRK1A | enzyme activity, inhibitor, ADP detection | 10 µM | inhibition | 23.1% |
| NC/C(=C\F)COc1cccc(Cn2c(=S)[nH]c(=O)c3[nH]cnc32)c1 | ADRA1D | ligand displacement, radioligand | 10 µM | inhibition | < 50% |
| Cc1cc(F)cc2c(CCC(=O)N[C@@H]3C(=O)NC[C@H]3O)c(-c3ccc(F)cc3)[nH]c12 | Muscarinic acetylcholine receptor M3 (CHRM3, Homo sapiens, UniProt P20309) | cell-free assay | 10 µM | inhibition | 0% |
| N#Cc1ccc(NC(=O)Nc2ccccc2)cc1 | PDGFRB | cell-free assay, competition with immobilised ligand | 25 µM | remaining binding | 33% |
| COc1ccc2oc(-c3ccc4nc(N)oc4c3)c/c(=N\c3ccccc3NC(=O)CCN)c2c1 | PDGFRB | binding | 1 µM | remaining binding | 107% |
| CC(=O)ON=C1C=CC(=C(C#N)c2ccccc2)C=C1 | DYRK1A | enzyme activity, inhibitor, ADP detection | 20 µM | activity vs control | 82% |
| Cc1cc(O)c(-c2ccc([C@@H](C)CN(C)C)cc2)c2c1[nH]c(=O)c1sccc12 | Microtubule-associated serine/threonine-protein kinase 3 (MAST3, Homo sapiens, UniProt O60307) | enzyme activity, inhibitor | 0.1 µM | inhibition | 2.4% |
| C1=C/COCc2cc(ccc2OCCN2CCCC2)Nc2nccc(n2)-c2cccc(c2)COC/1 | Myosin light chain kinase 2, skeletal/cardiac muscle (MYLK2, Homo sapiens, UniProt Q9H1R3) | binding | 0.1 µM | remaining binding | 76% |
| Nc1cc(-c2ccncc2)cs1 | DYRK1A | enzyme activity, inhibitor, ADP detection | 10 µM | inhibition | 25.6% |
| CN(C)CCOC(=O)COc1ccc(Cl)cc1 | ADRA1D | ligand displacement, radioligand | 1 µM, cell membranes | inhibition | 0% |
| Cc1nc(Sc2nc(C)nc3sc4c(c23)CCC4)c2c3c(sc2n1)CCC3 | DYRK1A | enzyme activity, inhibitor, ADP detection | 10 µM | inhibition | 47.4% |
| C#Cc1cc(-c2cc(Nc3nc(N[C@@H](C)c4ccc(F)cn4)ncc3Cl)n[nH]2)ccc1C=O | Homeodomain-interacting protein kinase 2 (HIPK2, Homo sapiens, UniProt Q9H2X6) | enzyme activity, inhibitor | 0.2 µM | inhibition | 40.4% |
